Experimental data as given in ChEMBL document CHEMBL4145651, “Kleinhospitine E and Cycloartane Triterpenoids from Kleinhovia hospita” (J Nat Prod, 2018).

Assays:
A549 = assay: Antiproliferative activity against human A549 cells after 72 hrs by SRB assay; assay type: functional, cell-based; conditions: A549, 72 h
KB = assay: Antiproliferative activity against human KB cells after 72 hrs by SRB assay; assay type: functional, cell-based
MDA-MB-231 = assay: Antiproliferative activity against human MDA-MB-231 cells after 72 hrs by SRB assay; assay type: functional, cell-based; conditions: MDA-MB-231, 72 h
[1] = Antiproliferative activity against human KBVIN cells after 72 hrs by SRB assay; assay type: functional, cell-based
MCF7 = assay: Antiproliferative activity against human MCF7 cells after 72 hrs by SRB assay; assay type: functional, cell-based; conditions: MCF7, 72 h
[2] = test system: Human immunodeficiency virus 1; assay: Antiviral activity against HIV1 NL4-3 infected in human MT4 cells assessed as inhibition of viral replication after 3 days by luciferase reporter gene assay; assay type: functional, organism-based
Method in brief: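 MT4 cells (1 × 10^5 cells/mL) infected with HIV-1 NL4-3 Nanoluc-sec reporter virus at 50 TCID50/well alongside a range of compound concentrations (multicycle replication). Supernatants harvested on day 3 post-infection and read for secreted luciferase (Nano-Glo).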

[3] = Selectivity index, ratio of CC50 for human MT4 cells to IC50 for HIV1 NL4-3 infected in human MT4 cells; assay type: toxicity, cell-based; conditions: read-out: Ratio CC50/IC50
Method in brief: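 Selectivity index computed as CC50 (MT4 CytoTox-Glo, 3 days) divided by anti-HIV IC50 (NL4-3 Nanoluc-sec luciferase in MT4, day 3); SI below 5 regarded as no selective activity.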

[4] = Cytotoxicity against human MT4 cells assessed as reduction in cell viability after 3 days by cytoTox-Glo reagent based assay
[5] = Human immunodeficiency virus 1, NL4-3, MT4, 72 h, read-out: IC50

Row | IC50 (A549) | IC50 (KB) | IC50 (MDA-MB-231) | IC50 (MCF7) | IC50 ([2]; mt4) | IC50 [2, 5] | SMILES | IC50 [1] | selectivity ratio [3] | CC50 at 72 h [4]
1 | > 10 µM | > 10 µM | > 10 µM | > 10 µM |  |  | CC(C)=CC(=O)CC(C(=O)O)[C@H]1CC[C@@]2(C)[C@@H]3CC[C@H]4C(C)(C)C(=O)C=C[C@@]45C[C@@]35CC[C@]12C (some centres undefined) | > 10 µM |  | 
2 | > 10 µM | > 10 µM | > 10 µM | > 10 µM |  |  | CC(C)=CC(=O)C[C@@H](C)[C@H]1CC[C@@]2(C)[C@@H]3CC[C@H]4C(C)(C)C(=O)C=C[C@@]45C[C@@]35CC[C@]12C | > 10 µM |  | 
3 | 9.4 µM | 8 µM | 10 µM | > 10 µM | Not Active |  | CC(=O)/C=C1/C=C([C@H]2CC[C@@]3(C)[C@@H]4CC[C@H]5C(C)(C)C(=O)C=C[C@@]56C[C@@]46CC[C@]23C)C(=O)N1 | 6.9 µM | < 5 | 
4 | > 10 µM | > 10 µM | > 10 µM | > 10 µM |  | 0.8 µM | CC1=C[C@@]2(C[C@H]([C@H]3CC[C@@]4(C)[C@@H]5CC[C@H]6C(C)(C)C(=O)C=C[C@]67C[C@]57CC[C@]34C)CO2)OC1=O | > 10 µM | 5.8 | 4.6 µM
5 | > 10 µM | > 10 µM | > 10 µM | > 10 µM | Not Active |  | CC(C)=CC(=O)C[C@@H](C)[C@H]1CC[C@@]2(C)[C@@H]3CC[C@H]4C(C)(C)C(=O)C=C[C@]45C[C@]35CC[C@]12C | 8.4 µM | < 5 | 

The remaining lines, values behind:

Row | SMILES | IC50 (A549) | IC50 (KB) | IC50 (MDA-MB-231) | IC50 (MCF7) | IC50 ([2]; mt4) | IC50 [2, 5] | IC50 [1] | selectivity ratio [3] | CC50 at 72 h [4]
6 | CO[C@@H]1O[C@@]2(C=C(C)C(=O)O2)C[C@@H]1[C@H]1CC[C@@]2(C)[C@@H]3CC[C@H]4C(C)(C)C(=O)C=C[C@@]45C[C@@]35CC[C@]12C | 9.1 µM | > 10 µM | > 10 µM | > 10 µM | Not Active |  | 5.7 µM | < 5 | 
7 | Cc1cn([C@H]2C[C@H](N=[N+]=[N-])[C@@H](CO)O2)c(=O)[nH]c1=O [ZIDOVUDINE] |  |  |  |  |  |  |  |  | > 3.74 µM
8 | CO[C@H]1O[C@]2(C=C(C)C(=O)O2)C[C@@H]1[C@H]1CC[C@@]2(C)[C@@H]3CC[C@H]4C(C)(C)C(=O)C=C[C@]45C[C@]35CC[C@]12C | > 10 µM | > 10 µM | > 10 µM | > 10 µM |  | 2.4 µM | > 10 µM | 5.3 | 12.6 µM
9 | CC(=O)O[C@H]1C(=O)[C@@]2(C)[C@H]([C@H](OC(=O)c3ccccc3)[C@]3(O)C[C@H](OC(=O)[C@H](O)[C@@H](NC(=O)c4ccccc4)c4ccccc4)C(C)=C1C3(C)C)[C@]1(OC(C)=O)CO[C@@H]1C[C@@H]2O [PACLITAXEL] | 0.0063 µM |  | 0.0081 µM | 0.0112 µM |  |  | 2.79 µM |  | 
10 | CO[C@H]1O[C@@]2(C=C(C)C(=O)O2)C[C@@H]1[C@H]1CC[C@@]2(C)[C@@H]3CC[C@H]4C(C)(C)C(=O)C=C[C@@]45C[C@@]35CC[C@]12C | > 10 µM | > 10 µM | > 10 µM | > 10 µM | Not Active |  | > 10 µM | < 5 | 
11 | CC1=C[C@@]2(C[C@H]([C@H]3CC[C@@]4(C)[C@@H]5CC[C@H]6C(C)(C)C(=O)C=C[C@@]67C[C@@]57CC[C@]34C)CO2)OC1=O | 8.2 µM | > 10 µM | > 10 µM | > 10 µM |  |  | > 10 µM |  | 
12 | CO[C@H]1O[C@]2(C=C(C)C(=O)O2)C[C@@H]1[C@H]1CC[C@@]2(C)[C@@H]3CC[C@H]4C(C)(C)C(=O)C=C[C@@]45C[C@@]35CC[C@]12C | 8.9 µM | > 10 µM | > 10 µM | 10 µM |  |  | 6.1 µM |  | 
13 | CC1(C)CC[C@]2(C)CC=C3[C@]4(C)CC[C@H]5C(C)(C)C(=O)CC[C@]5(C)[C@H]4CC[C@@]3(C)[C@@H]2C1 [TARAXERONE] | > 10 µM | > 10 µM | > 10 µM | > 10 µM |  |  | > 10 µM |  | 
